# Hits are enriched below; roughly 1.5% of the tested compounds scored in any of these assays.
# CCR6 antag: CCR6 (human) receptor antagonism | P51684 | CHO-K1 CCR6 PathHunter beta-arrestin, luminescence, CCL20-stimulated | inhibition, % at 20 µM | hit rate 0.49% among 340,000;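 active means compounds whose inhibition of the agonist-driven luminescence signal at 20 µM reaches about 50%, limit read from the data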;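 further: cells stimulated with CCL20 at 14 nM final; plate controls were DMSO with CCL20 for no effect and DMSO without agonist for full effect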
# APJ antag: antagonists of human APJ apelin receptor; P35414; CHO-K1 APJ beta-arrestin complementation, luminescence; inhibition, % at 20 µM; hit rate 0.32% among 330,000;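 active means inhibition above about 40% at 20 µM, limit read from the data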;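 further: cells challenged with 10 nM apelin-13 agonist together with compound; plate controls were apelin-13 plus DMSO wells for no effect and DMSO wells lacking apelin-13 for full effect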
# Target sequence (P35414 whole entry, looked up): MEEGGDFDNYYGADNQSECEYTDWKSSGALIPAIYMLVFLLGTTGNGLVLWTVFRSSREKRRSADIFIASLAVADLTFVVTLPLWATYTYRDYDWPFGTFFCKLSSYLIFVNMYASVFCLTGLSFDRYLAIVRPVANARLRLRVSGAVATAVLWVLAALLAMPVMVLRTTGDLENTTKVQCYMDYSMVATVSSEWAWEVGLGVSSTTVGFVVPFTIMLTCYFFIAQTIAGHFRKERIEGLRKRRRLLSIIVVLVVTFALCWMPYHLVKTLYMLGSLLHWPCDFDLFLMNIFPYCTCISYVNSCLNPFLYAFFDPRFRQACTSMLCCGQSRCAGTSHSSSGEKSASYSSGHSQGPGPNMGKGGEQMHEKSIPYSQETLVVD
# APJ ag: activates the human apelin receptor APJ | P35414 | CHO-K1 APJ PathHunter beta-arrestin, luminescence; 0% DMSO wells, 100% apelin | activation, % at 20 µM | hit rate 0.11% among 330,000 | AID 2520;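 active means activation more than six SD over the plate average, tested at 20 µM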;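 further: 0% = DMSO alone and 100% = apelin-13 at 10 nM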
#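 system = engineered CHO-K1 APJ arrestin reporter cells | input = 1000 cells per well | timing = overnight seeding, 90 min compound at 25 °C, 1 h detection | measured by = enzyme-fragment complementation luminescence | read-out = beta-arrestin recruitment to APJ as agonist activity, luminescent signal | control set = negative DMSO alone, positive Apelin-13 at 10 nM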
# EBI2 block: EBI2 (human) antagonism; EBI2 beta-arrestin recruitment, luminescence, 7a,25-OHC stimulated; hit rate 0.81% among 360,000; inhibition, % at 5 µM; in the data active means inhibition above about 38%;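 further: enzyme fragment complementation signal reports receptor beta-arrestin coupling in cells; 0% = agonist plus DMSO wells and 100% = wells without agonist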
# CXCR6 block: CXCR6 (human) receptor inhibition; O00574; CHO-K1 PathHunter CXCR6 beta-arrestin, luminescence; inhibition, % at 20 µM; hit rate 0.36% among 360,000; AID 602244; in the data active means inhibition above about 34%, passing the limit was not always enough;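 further: antagonist mode with CXCL16 agonist at 10 nM final; 0% = 10 nM CXCL16 with DMSO and 100% = unstimulated wells without agonist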
# EBI2 conf: EBI2 (human) antagonism, single concentration confirmation. EBI2 beta-arrestin luminescence, 7a,25-OHC antagonism. inhibition, % at 5 µM. shares compounds with EBI2 block. hit rate 29% among 2,400. AID 651997;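 active means inhibition of at least 50%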
# EBI2 ag: counter-screen for EBI2 antagonists: EBI2 agonist activity; shares compounds with EBI2 block; EBI2-expressing cells, agonist mode, luminescence, 60 min; 0% vehicle, 100% 7α,25-dihydroxycholesterol control; activation, % at 5 µM; 2,400 tested, under 10 active; AID 652000;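 active means activation of at least 50%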
# bGal counter: beta-galactosidase inhibition counter-screen; shares compounds with EBI2 block; purified beta-galactosidase, luminescent Galacton Star, 15 min; inhibition, % at 5 µM; hit rate 1% among 2,400; AID 652176;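 active means replicate-average signal at least 3 plate SD below neutral wells, shown as high inhibition, flagging enzyme-inhibiting false positives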;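 further: 0% = DMSO wells with enzyme and 100% = wells lacking enzyme; higher means stronger loss of beta-gal luminescence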
# * = called active by the depositor; · = no result shown.
SMILES,CCR6 antag,APJ antag,APJ ag,EBI2 block,CXCR6 block,EBI2 conf,EBI2 ag,bGal counter
Cc1cc(Br)ccc1OCC(=O)NNC(=O)CCc1ccccc1,11,27,-4,4,11,·,·,·
COc1cc(OC)cc(C(=O)N[C@H](C(=O)OCC(=O)c2c[nH]c3ccccc23)C(C)C)c1,3,-8,0,30,4,·,·,·
CCOC(=O)c1ccc2ncc(C(=O)OCC)c(Nc3ccc(N4CCOCC4)cc3)c2c1,12,3,7,19,3,·,·,·
CC(C)(C)c1ccc(C(=O)NNC(=S)NC(=O)c2cccnc2)cc1,27,22,-5,-13,28,·,·,·
CCc1ccc2nc(N(CCN(C)C)C(=O)c3ccc4ncsc4c3)sc2c1,11,-7,7,15,-4,·,·,·
COc1cc(/C=C2/SC(=S)N(Cc3ccccc3)C2=O)ccc1OCC(=O)O,14,-9,-1,3,-1,·,·,·
Cc1ccc(/C=C/C(=O)NC(=S)N2CCN(c3ccc(F)cc3)CC2)cc1,-6,-14,-3,48*,-8,21,-1,-10
CC(C)Cn1c(N2CCN(CC(=O)Nc3ccc(Cl)cc3)CC2)nc2ccccc21,19,-8,0,74*,6,40,2,4
Cc1ccc2c(C)c(C(=O)N3CCN(Cc4ccc5c(c4)OCO5)CC3)oc2c1C,-4,2,-3,44*,0,16,2,5
COc1cc2nc(SCc3c(C)noc3C)n(CCC3=CCCCC3)c(=O)c2cc1OC,22,7,9,46*,27,15,-1,-6
CCc1ccc(Oc2coc3cc(OCC(=O)Nc4cc(C)ccc4C)ccc3c2=O)cc1,2,15,4,52*,-5,11,0,-11
Cc1ccc(C(=O)OCC(=O)Nc2ccc(C(N)=O)cc2)s1,6,-33,-3,-9,-2,·,·,·
COc1ccc(/C=C/C(=O)c2ccc(Cl)s2)cc1O,27,3,-2,13,14,·,·,·
O=C(Nc1ccc(O)cc1)c1ccc2c(c1)C(=O)N(Cc1ccccc1)C2=O,-1,-24,1,57*,-8,22,1,9
Nc1c(S(=O)(=O)c2ccccc2)c2nc3ccccc3nc2n1/N=C/c1cccc(O)c1,1,-4,1,68*,-7,38,1,-9
O=C(CCCOc1ccccc1)N1CCN(S(=O)(=O)c2ccccc2)CC1,-2,-2,-5,46*,2,40,1,1
O=C(O/N=C\c1ccc(N2CCCCC2)c([N+](=O)[O-])c1)c1ccc(Cl)cc1Cl,14,13,-3,51*,11,13,1,7
CC1(C(=O)Nc2ccc(Cl)c(Cl)c2)CCN1C(=O)CC(c1ccccc1)c1ccccc1 (configuration not stated),·,·,·,8,2,·,·,·
N#Cc1c(SCC(N)=O)nsc1SCc1ccc(Cl)cc1,5,-5,0,2,-7,·,·,·
CCc1nnc(NC(=O)C2CC(=O)N(Cc3ccccc3)C2)s1 (configuration not stated),11,2,0,-2,3,·,·,·
O=C(Nc1ccccc1N1CCCCC1)C1CCN(C(=O)c2ccc(Cl)cc2)CC1,12,18,-8,58*,-1,6,2,-11
O=C(COC(=O)/C=C/c1ccc(OC(F)F)cc1)NC1CCCCCC1,5,6,-5,12,-7,·,·,·
COc1ccc(/C=N/Nc2ccc(C(=O)O)cc2)c(OC)c1OC,2,-9,1,-14,-8,·,·,·
O=C(CCC(=O)Nc1cccc(Cl)c1)N/N=C/c1cc([N+](=O)[O-])ccc1O,38,27,-7,-6,16,·,·,·
Cc1ccc(OCC(=O)N2CCN(S(=O)(=O)c3ccc4c(c3)OCCO4)CC2)c(C)c1,10,10,-1,70*,2,53*,2,4
SMILES,CCR6 antag,APJ antag,APJ ag,EBI2 block,CXCR6 block,EBI2 conf,EBI2 ag,bGal counter
Cc1onc(-c2ccccc2Cl)c1C(=O)NNC(=O)c1cccc(F)c1,1,-16,-4,1,1,·,·,·
COc1ccc(CCNc2nc(-c3ccc(F)cc3)c(CC(=O)O)s2)cc1OC,15,26,0,18,2,·,·,·
CCOC(=O)c1c(NC(=O)C2=C(C)NC(=S)NC2c2ccc(C)cc2)sc(C)c1C (configuration not stated),12,9,-3,92*,10,48,-2,-13
O=C(COC(=O)c1ccc(Cl)cc1O)NC(=O)C1CCCCC1,4,-1,-2,-10,4,·,·,·
COc1cccc(-c2sc3ccc(OC)cc3c2-c2cnc(N3CCOCC3)nc2)c1,·,·,·,-4,-5,·,·,·
CSc1ccc(/C=C/C(=O)c2ccc(NC(=O)C(C)C)cc2)cc1,7,-3,-1,75*,13,66*,-1,-6
O=C(CNC(=O)OCc1ccccc1)NCC(=O)Oc1ccc([N+](=O)[O-])cc1,9,·,·,4,3,·,·,·
CC(C)c1ccccc1OCCNC(=O)c1cncc(Br)c1,9,-21,-3,47*,-1,16,-2,-7
Cc1ccc(/C=C/C(=O)c2ccc(C)cc2)cc1,1,-2,-2,61*,1,66*,2,2
CC(=O)Nc1ccc(S(=O)(=O)N2CCC(C(=O)c3ccc(Cl)cc3)CC2)cc1,9,-2,3,54*,-1,19,2,9
COc1ccc(CCC(=O)N2CCN(C(=O)c3ccccc3)CC2)cc1,0,14,1,55*,9,40,2,-1
COc1ccc(/C=C2/SC(=S)N(NS(=O)(=O)c3ccccc3)C2=O)cc1,12,13,2,3,5,·,·,·
COc1ccc(/C=C2\SC(=NCc3ccccc3)NC2=O)cc1,10,5,-1,47*,-8,39,2,4
O=C(COc1cccnc1[N+](=O)[O-])Nc1ccccc1Sc1ccccc1,5,4,-2,48*,5,32,0,7
COC(=O)c1c(NC(=O)CN2CCN(Cc3ccc4c(c3)OCO4)CC2)sc(C)c1C,5,1,-5,10,-4,·,·,·
CC(C)(C)c1ccc(NC(=O)CNC2CCCc3ccccc32)cc1 (configuration not stated),8,3,-1,-15,-6,·,·,·
N#C/C(=C\c1ccc(Cl)c([N+](=O)[O-])c1)c1ccccn1,-5,-7,5,53*,-13,58*,3,0

# Screening results (PubChem BioAssay)
